Source: ChEMBL document CHEMBL1150782, “Strong and selective inhibitors of hepatitis B virus replication among novel N4-hydroxy- and 5-methyl-beta-L-deoxycytidine analogues” (Antimicrob Agents Chemother, 2007)

Legend:
[1] = tested on: Hepatitis B virus; experiment: Antiviral activity against HBV in HepG2.2.15 cells assessed as decrease in extracellular viral DNA level at 0.3 uM by PCR; format: functional, organism-based; details: HepG2 2.2.15, TDE = time-dependent effect
Summary of the method: (§1)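 HepG2.2.15 (HBV-transfected) cells, ~10^5 per well in DMEM with 10% FBS; compound added at various concentrations with daily medium changes. Supernatants taken at day 3, 6 or 9, cleared, proteinase K digested, and HBV DNA amplified by PCR with subgenomic primers. Products run on 1% agarose, ethidium stained and imaged, calibrated against cloned HBV genome dilutions. EC50 taken from dose-response curves as 50% reduction of medium HBV DNA.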

[2] = Cytotoxicity against human HL60 cells after 3 days by MTT assay; format: cell-based; details: HL-60 cells
Summary of the method: (§2)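 HL-60 cells in RPMI or HepG2 cells in DMEM, seeded at 50,000 per well. Exposed for 3 days to varying compound concentrations at 37°C under humidified 5% CO2. Growth read by MTT reduction to formazan. CC50 is the concentration inhibiting growth by 50%; mean ± SD of at least three independent experiments.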

[3] = Cytotoxicity against human HepG2 cells after 3 days by MTT assay; format: cell-based; summary of the method: as §2
[4] = tested on: Hepatitis B virus; experiment: Antiviral activity against HBV in HepG2.2.15 cells assessed as decrease in extracellular viral DNA level by RT-PCR; format: functional, organism-based; details: HepG2 2.2.15; summary of the method: as §1
[5] = Inhibition of HBV DNA polymerase; parameters: species or system Hepatitis B virus
Summary of the method: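 Endogenous polymerase assay using HBV virions purified from untreated patient serum (>10^7 GE/ml) by ultracentrifugation and a sucrose step gradient. Incubated 1 h at 37°C; [3H]dCMP incorporation counted; IC50 from inhibition curves.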

[6] = tested on: Hepatitis B virus; experiment: Antiviral activity against HBV in HepG2.2.15 cells assessed as decrease in extracellular viral DNA level at 0.1 uM by PCR; format: functional, organism-based; details: HepG2 2.2.15, TDE = time-dependent effect; summary of the method: as §1
[7] = Cytotoxicity against human CEM cells; format: cell-based; details: CCRF-CEM cells
[8] = tested on: Hepatitis B virus; experiment: Antiviral activity against HBV in HepG2.2.15 cells assessed as decrease in extracellular viral DNA level at 0.5 uM by PCR; format: functional, organism-based; details: HepG2 2.2.15, TDE = time-dependent effect; summary of the method: as §1
[9] = Inhibition of duck HBV DNA polymerase; parameters: species or system Duck hepatitis B virus

SMILES | EC50 [4] [µM] | IC50 [5] [µM] | CC50 at 72 h [2] [µM] | CC50 at 72 h [3] [µM] | other results
Nc1ccn([C@@H]2CS[C@H](CO)O2)c(=O)n1 [LAMIVUDINE] | 0.1 | – | 1400 | 1200 | Activity [1]: tde
O=c1nc(NO)ccn1[C@@H]1C=C[C@H](COP(=O)(O)OP(=O)(O)OP(=O)(O)O)O1 | – | 0.21 | – | – | –
Cc1cn([C@@H]2CC[C@H](CO)O2)c(=O)nc1N | > 50 | – | 950 | 1550 | –
O=c1nc(NO)ccn1[C@@H]1C=C[C@H](CO)O1 | 0.03 | – | 3500 | 2500 | Activity [6]: tde
O=c1nc(NO)ccn1[C@@H]1C[C@@H](O)[C@H](CO)O1 | 2.38 | – | 460 | 545 | –
Nc1ccn([C@@H]2CC[C@H](CO)O2)c(=O)n1 | 0.2 | – | 94 | 85 | CC50 [7]: 70 µM
Nc1nc(=O)n([C@@H]2CS[C@H](CO)O2)cc1F [EMTRICITABINE] | 0.1 | – | 845 | 765 | –
Nc1ccn([C@@H]2C=C[C@H](CO)O2)c(=O)n1 | – | – | – | – | CC50 [7]: 20 µM
O=c1nc(NO)c(F)cn1[C@@H]1CS[C@H](CO)O1 | 5 | – | 770 | 855 | –
O=c1nc(NO)c(F)cn1[C@@H]1C[C@@H](O)[C@H](CO)O1 | 4.5 | – | 1370 | 920 | –
[N-]=[N+]=N[C@@H]1C[C@@H](n2ccc(NO)nc2=O)O[C@H]1CO | 50 | – | 2000 | 1160 | –
Nc1ccn([C@@H]2CS[C@H](COP(=O)(O)OP(=O)(O)OP(=O)(O)O)O2)c(=O)n1 [LAMIVUDINE TRIPHOSPHATE] | – | 0.3 | – | – | –
O=c1nc(NO)ccn1[C@@H]1CS[C@H](CO)O1 | 0.51 | – | 1450 | 1320 | Activity [8]: tde
Cc1cn([C@@H]2C[C@@H](O)[C@H](CO)O2)c(=O)nc1N | 0.9 | – | > 2000 | > 2000 | –
Cc1cn([C@H]2C[C@H](O)[C@@H](CO)O2)c(=O)[nH]c1=O [DOXRIBTIMINE] | 0.3 | – | 1760 | 2100 | –
Cc1cn([C@@H]2C[C@@H](F)[C@H](CO)O2)c(=O)nc1N | > 50 | – | 1650 | 1800 | –
O=c1nc(NO)ccn1[C@@H]1CC(F)[C@H](CO)O1 (stereo partly specified) | 25 | – | 4400 | 820 | –
Cc1cn([C@@H]2C=C[C@H](CO)O2)c(=O)nc1N | > 50 | – | 600 | 1400 | –
O=c1nc(NO)ccn1[C@@H]1CC[C@H](CO)O1 | 0.55 | – | 1600 | 2250 | –
Cc1cn([C@@H]2C[C@@H](O)[C@H](CO)O2)c(=O)nc1NO | 5.04 | – | 600 | 490 | –
Cc1cn([C@@H]2C[C@@H](N=[N+]=[N-])[C@H](CO)O2)c(=O)nc1N | 13 | – | 1900 | 1750 | –

Continued, in another order:

EC50 [4] [µM] | IC50 [5] [µM] | SMILES | CC50 at 72 h [2] [µM] | CC50 at 72 h [3] [µM] | other results
– | 4 | Cc1cn([C@@H]2C[C@@H](O)[C@H](COP(=O)(O)OP(=O)(O)OP(=O)(O)O)O2)c(=O)nc1NO | – | – | –
– | 6 | O=c1nc(NO)ccn1[C@@H]1C[C@@H](O)[C@H](COP(=O)(O)OP(=O)(O)OP(=O)(O)O)O1 | – | – | –
– | 1.9 | Cc1cn([C@@H]2C[C@@H](F)[C@H](COP(=O)(O)OP(=O)(O)OP(=O)(O)O)O2)c(=O)nc1N | – | – | –
– | 0.99 | O=c1nc(NO)ccn1[C@@H]1CC[C@H](COP(=O)(O)OP(=O)(O)OP(=O)(O)O)O1 | – | – | –
– | 0.46 | Cc1cn([C@@H]2C[C@@H](O)[C@H](COP(=O)(O)OP(=O)(O)OP(=O)(O)O)O2)c(=O)[nH]c1=O [TELBIVUDINE 5'TRIPHOSPHATE] | – | – | IC50 [9]: 1 µM
– | 0.9 | Cc1cn([C@@H]2C[C@@H](O)[C@H](COP(=O)(O)OP(=O)(O)OP(=O)(O)O)O2)c(=O)nc1N | – | – | –
– | 0.85 | Cc1cn([C@@H]2C[C@@H](N=[N+]=[N-])[C@H](COP(=O)(O)OP(=O)(O)OP(=O)(O)O)O2)c(=O)nc1N | – | – | –
– | 6.2 | Cc1cn([C@@H]2C=C[C@H](COP(=O)(O)OP(=O)(O)OP(=O)(O)O)O2)c(=O)nc1N | – | – | –
– | 6.5 | Cc1cn([C@@H]2CC[C@H](COP(=O)(O)OP(=O)(O)OP(=O)(O)O)O2)c(=O)nc1N | – | – | –
